Most compounds without a hit are left out; they make up all but 3.8% or so of the library.
DENV2 CPE rescue: inhibitors of DENV2 cytopathic effect, primary screen, cell-based, plate reader, single concentration; DENV2-infected cells, cytopathic effect rescue; CPE inhibition, % at 9.99 µM; 350,000 compounds, 1.7% hits; in the data active means CPE inhibition above about 20%, passing the limit was not always enough; inconclusive means no clear call, values can overlap the other calls; tested in BHK-21 cells;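 further: 0% = median of neutral control wells and 100% = median of positive control wells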
SIRT5 block: SIRT5 desuccinylase inhibitors, primary screen, biochemical, fluorescence imaging, single point, set 5; NAD-dependent protein deacylase sirtuin-5, mitochondrial (Homo sapiens), Q9NXA8; Purified SirT5, succinyl-peptide AMC, trypsin-coupled fluorescence; inhibition, % at 15 µM; 330,000 compounds, 1.1% hits; AID 652115, 2013; in the data active means inhibition above about 15%; inconclusive means no clear call, values can overlap the other calls
Target sequence (Q9NXA8 whole entry, looked up): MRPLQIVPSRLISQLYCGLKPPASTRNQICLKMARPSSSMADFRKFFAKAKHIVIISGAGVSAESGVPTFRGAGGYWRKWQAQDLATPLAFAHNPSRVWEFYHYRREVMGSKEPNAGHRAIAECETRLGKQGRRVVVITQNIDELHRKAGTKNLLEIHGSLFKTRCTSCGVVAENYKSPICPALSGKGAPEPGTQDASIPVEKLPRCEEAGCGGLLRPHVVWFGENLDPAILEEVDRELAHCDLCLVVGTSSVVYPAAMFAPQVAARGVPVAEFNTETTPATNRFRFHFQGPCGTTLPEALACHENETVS
FN deposit inh: inhibitors of fibronectin matrix deposition, primary screen, AH1F cells, Alexa488-fibronectin fluorescence, plate reader. 350,000 compounds, 0.086% hits. AH1F fibroblasts, overnight. inhibition, % at 12.6 µM;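 active means mean inhibition across replicates of 30% or more, regardless of how many single replicates reach that level; inconclusive means mean under 30% yet at least half of replicates reach 30%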;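 further: positive control wells lacked labelled fibronectin entirely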
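Schedule: 1 h cell adhesion before compound, then overnight fibronectin incubation; test system: AH1F fibroblast monolayer depositing Alexa488-labelled fibronectin into matrix; quantity: 10000 AH1F cells per well; probe or stimulus: fluorescent fibronectin at 24 nM final; signal: fluorescence, ex 485 nm, em 525 nm; evaluation: percent inhibition as loss of matrix-bound fibronectin fluorescence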
ARNT TACC3 PPI: disruptors of ARNT/TACC3 protein interaction, primary screen, biochemical, AlphaScreen, single concentration | AlphaScreen His-ARNT PAS-B/GST-TACC3 binding, luminescence; TACC3 fragment carries E629A point mutation | inhibition, % at 9.99 µM | 390,000 compounds, 0.66% hits;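 active means mean inhibition of replicates at least 50% and at least half of replicates each reaching 50%; inconclusive means half or more replicates reach 50% but mean below 50%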;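 further: 0% = complete ARNT plus TACC3 wells and 100% = ARNT alone without TACC3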
Xi reactivation: activators of inactive X chromosome reactivation, primary screen, imaging, XiGFP fibroblasts, GFP high-content imaging, set 2. XiGFP mouse fibroblasts, % GFP-positive cells imaging, 3 d; cells co-treated with 5-aza-dC sensitizer; scaled so ellipticine positive control = 100%. 360,000 compounds, 0.055% hits. activation, % at 7.58 µM;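 active means mean normalized replicate activation at least 10% and every replicate at or above 10%; inconclusive means only one of the two criteria met; inactive means mean below 10% and not all replicates reach 10%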;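 further: 0% = median of on-plate neutral control wells and 100% = ellipticine 6 µM median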
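Material: XiGFP fibroblasts, SV40-immortalized; Buffer or medium: DMEM containing 5-aza-dC; Compound dosing: single point; Times: 3 days compound exposure.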
FGF22 binding: binders of human FGF22 protein, primary screen, FGF22 synaptogenesis inhibitor project, biophysical, thermal shift, single point; AID 651658, 2012; activity (Tm shift, normalised), % at 9.99 µM; recombinant FGF22 thermal shift, SYPRO orange fluorescence; percent of sucrose octasulfate shift, DMSO zero; 340,000 compounds, 1.5% hits; Fibroblast growth factor 22 (Homo sapiens), Q9HCT0;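 active means mean Tm shift, scaled 0 neutral to 100 positive control, at about 1.3% or above, every replicate too, limit read from the data; inconclusive means no clear call, values can overlap the other calls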
Target sequence (Q9HCT0 whole entry, looked up): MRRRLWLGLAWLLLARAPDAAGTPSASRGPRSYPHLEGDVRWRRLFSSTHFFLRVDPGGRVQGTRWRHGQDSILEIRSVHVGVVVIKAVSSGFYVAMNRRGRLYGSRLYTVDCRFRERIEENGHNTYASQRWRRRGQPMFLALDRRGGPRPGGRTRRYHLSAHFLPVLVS
The depositor's hits bear a star; ? = inconclusive; · = no result shown.

SMILES	DENV2 CPE rescue	SIRT5 block	FN deposit inh	ARNT TACC3 PPI	Xi reactivation	FGF22 binding
CCCN1[C@@H]2Cn3c(ccc(C4=CCCC4)c3=O)[C@H]1[C@@H](C(=O)NCc1ccccn1)[C@@H]2CO	-9.3	2.1	·	25.0	0.1	-0.2
CC(C)C#Cc1cnc2c(c1)C(=O)N([C@@H](C)CO)C[C@H](C)[C@H](CN(C)C(=O)c1ccc3c(c1)OCO3)O2	0.3	-2.3	-4.8	-0.1	0.0	0.0
C[C@H]1[C@@H](Cc2cc(Cl)cc(Cl)c2)N(c2ccccc2)c2ccccc2CN1Cc1ccccc1	43.4*	-0.9	3.4	·	0.1	0.0
C[C@@H]1CN([C@@H](C)CO)C(=O)Cc2cc(N(C)C)ccc2O[C@H]1CN(C)C(=O)Nc1ccc2c(c1)OCO2	30.0*	4.6	-7.2	1.6	-0.8	-1.4
COc1ccc(S(=O)(=O)NCCc2ccc(F)cc2)cc1	·	·	2.9	-8.6	·	·
C[C@H]1CN([C@@H](C)CO)S(=O)(=O)c2ccc(C#CC3CC3)cc2O[C@H]1CN(C)C(=O)C1CCCCC1	·	·	8.9	·	0.0	·
Cc1noc(C)c1NC(=O)Nc1ccc2c(c1)C(=O)N([C@H](C)CO)C[C@@H](C)[C@H](CN(C)C(=O)Nc1ccccc1)OCCCC[C@@H](C)O2	4.4	0.0	0.2	-8.7	0.0	-0.2
OCCNc1nc(Nc2ccccc2OC(F)(F)F)nc(N2CCCC2)n1	?	·	5.9	2.0	-0.1	0.5
Cc1ccc(/C=N/Nc2nncc(-c3ccccc3)n2)o1	6.9	-2.4	4.7	-3.0	5.2	0.1
COc1cccc(CN2[C@H](CO)[C@@H](c3ccccc3)C23CN(Cc2ccccc2)C3)c1	·	·	·	·	0.2	·
COc1cc(CC(NC(C)=O)C(=O)NC2CCN(C(=O)c3cc(OC)c(OC)c(OC)c3)CC2)cc(OC)c1 (stereo not given)	5.4	-6.9	10.2	-6.1	0.0	42.9*
Cc1cc([N+](=O)[O-])cc(/C=N\NC(=O)C2COc3ccccc3O2)c1O (stereo not given)	·	-3.2	7.1	43.2*	-0.2	0.0
Oc1ccc(CN2CCN(c3ccccc3)CC2)c2cccnc12	·	·	·	14.4	·	·
OC[C@@H]1[C@H](c2ccccc2)C2(CN(CCC(F)(F)F)C2)N1Cc1nccs1	0.8	-1.6	-2.2	·	0.0	0.1
C[C@@H]1CN([C@@H](C)CO)C(=O)Cc2cc(NC(=O)Cc3cn(C)c4ccccc34)ccc2O[C@H]1CN(C)CC1CCCCC1	-2.5	3.6	-1.2	3.2	-0.9	-0.1
O=S(=O)(NC1CCCCC1Oc1ccccc1)c1ccc(Cl)cc1 (stereo not given)	·	-0.8	-1.9	-0.9	1.1	44.2*
CCCOc1ccccc1NS(=O)(=O)c1ccc2[nH]c(=O)[nH]c2c1	1.6	-2.7	5.4	10.8	-0.1	-0.1
Cc1c(C(=O)O)cccc1[N+](=O)[O-]	-11.5	·	·	·	·	0.0
CCCNC(=O)C[C@H]1CC[C@@H]2[C@@H](COc3ccc(NC(=O)NC(C)C)cc3C(=O)N2C)O1	2.1	-6.4	-8.5	-2.8	0.3	0.1
O=C(CC1CC1)N1CC2(C1)[C@H](c1ccccc1)[C@@H](CO)N2C(=O)c1cnccn1	-5.1	-0.7	·	·	0.0	·
CO[C@H]1CN(C)C(=O)c2ccc(NC(C)=O)cc2OC[C@H](C)N(Cc2cc(F)ccc2F)C[C@H]1C	7.1	3.1	0.7	2.4	0.0	0.1
COc1ccc(C#Cc2ccc3c(c2)[C@H]2[C@H](CCN2C(=O)C2CCC2)[C@@H](CO)N3)cc1	-8.8	1.3	10.3	·	0.0	·
COc1cc(C(=O)N2CCC(NC(=O)C(Cc3ccc(C)cc3)NC(C)=O)CC2)cc(OC)c1OC (stereo not given)	-5.6	0.3	·	0.8	·	0.2
Oc1ccc(CNc2ccccc2F)c2cccnc12	2.1	2.6	12.7	48.8*	0.0	-0.1
CC1=CC(=O)C2=C(C)CCC3C(C)C(=O)OC3C12 (stereo not given)	21.6*	-0.2	·	·	·	-0.1
SMILES	DENV2 CPE rescue	SIRT5 block	FN deposit inh	ARNT TACC3 PPI	Xi reactivation	FGF22 binding
O=C(C1CCC1)N1CC2(C1)[C@H](c1ccccc1)[C@@H](CO)N2Cc1nccs1	9.7	-1.3	-2.1	·	0.0	·
O=S(=O)(Nc1cccc(Cl)c1)c1cccc(-n2cnnn2)c1	11.4	·	-2.0	1.1	0.3	43.8*
c1ccc(COc2cccc(-c3cc4nc(NCCc5ccncc5)ccn4n3)c2)cc1	6.7	18.6*	-5.1	·	0.1	0.4
Cc1noc(C)c1-c1ccc(C(=O)Nc2cccc(C(F)(F)F)c2)c2occc12	-11.9	19.0*	-11.9	·	0.1	0.0
O=C(C[C@@H]1C=C[C@H](NC(=O)C2CCC2)[C@H](CO)O1)NCc1ccccc1Cl	-3.8	-1.4	-8.2	·	0.0	0.7
CC(C)NC(=O)N(C)C[C@@H]1OCCCC[C@@H](C)Oc2ccc(NS(=O)(=O)c3cccs3)cc2C(=O)N([C@H](C)CO)C[C@@H]1C	54.5*	-2.8	5.7	-14.2	-0.1	-0.3
CCN(c1ccc(NC(=O)COC(=O)c2ccc(C)s2)cc1)C(C)C	-5.7	-4.9	12.2	14.2	0.3	43.1*
COc1cc2c(cc1OC)CN(C(=O)[C@@H]1[C@H]3C(=O)O[C@H](c4ccccc4)[C@H](c4ccccc4)N3[C@H](c3ccc(OCCO)cc3)[C@@]13C(=O)Nc1ccc(C#CCNC(N)=O)cc13)CC2	6.1	22.9*	·	21.6	·	0.1
Nc1sc(Cc2ccccc2)cc1C(=O)c1c(-c2ccccc2)[nH]c2ccccc12	83.6*	-0.4	·	·	0.2	0.0
O=C(NCc1ccccc1)c1ccccc1	20.4*	-0.5	·	11.0	·	0.1
O=C(O)c1ccccc1NS(=O)(=O)c1ccc(NNC(=S)Nc2ccc(OC(F)F)cc2)c([N+](=O)[O-])c1	-4.5	24.4*	7.0	33.5	0.4	·
COc1cccc(CN(C)S(=O)(=O)c2cccs2)c1	24.8*	1.8	-0.9	-11.1	0.2	-0.3
Cn1c(=Nc2ccccc2)sc2ccccc21	·	1.1	·	8.6	·	0.4
CCC(=O)Nc1ccc2c(c1)C(=O)N(C)C[C@@H](OC)[C@H](C)CN(C(C)=O)[C@@H](C)CO2	28.8*	0.4	-11.8	·	0.0	·
Cc1ccc(S(=O)(=O)Nc2ccc3c(c2)C(=O)N([C@H](C)CO)C[C@@H](C)[C@H](CN(C)C(=O)Nc2ccccc2)OCCCC[C@H](C)O3)cc1	·	·	·	·	-0.9	·
O=C(O)c1cccc(NC(=S)N/N=C/c2ccccn2)c1	-2.3	2.7	0.9	66.4*	0.1	-0.1

Source: PubChem (Broad Institute)
